# Experimental data from ChEMBL document CHEMBL4049414, “Can We Make Small Molecules Lean? Optimization of a Highly Lipophilic TarO Inhibitor” (J Med Chem, 2017).
# Active and inactive are the calls of the source. The rule behind the calls is not given here.
# Tests used:
# [1] = system: Staphylococcus aureus; test: Growth inhibition of methicillin-resistant Staphylococcus aureus COL after 20 hrs
# How it was run: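 MRSA COL grown with compound alone, with no antibiotic added. Growth read by OD600. The value is the minimum concentration that inhibits 95% of growth (iMITC95).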
# [2] = system: Staphylococcus aureus subsp. aureus COL; test: Inhibition of methicillin-resistant Staphylococcus aureus COL TarO assessed as compound concentration required for potentiation of imipenem-mediated bacterial growth inhibition by 95% after 20 hrs
# How it was run: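 MRSA COL grown with compound in the presence of imipenem at 4 μg/mL. Growth read by OD600. The value is the minimum concentration that inhibits 95% of growth (sMITC95).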
# [3] = Inhibition of methicillin-resistant Staphylococcus aureus COL TarO assessed as suppression of bacteriophage K-mediated cell lysis; set-up: species or system Staphylococcus aureus subsp. aureus COL
# [4] = Inhibition of TarO in methicillin-resistant Staphylococcus aureus membranes assessed as reduction in C55-P-P-GlcNAc production using C55-P as substrate in presence of UDP-GlcNAc by LC-MS analysis
# [5] = Inhibition of methicillin-resistant Staphylococcus aureus COL TarO assessed as late stage targocil suppression after 20 hrs; set-up: species or system Staphylococcus aureus subsp. aureus COL
# [6] = species: Homo sapiens; test: Inhibition of TBOB binding to GABA-A receptor (unknown origin) at 10 uM relative to control
# [7] = molecular target: Histamine H2 receptor (Homo sapiens) (UniProt P25021); test: Inhibition of H2 receptor (unknown origin) at 10 uM relative to control
# Histamine H2 receptor (Homo sapiens), sequence (P25021 whole entry): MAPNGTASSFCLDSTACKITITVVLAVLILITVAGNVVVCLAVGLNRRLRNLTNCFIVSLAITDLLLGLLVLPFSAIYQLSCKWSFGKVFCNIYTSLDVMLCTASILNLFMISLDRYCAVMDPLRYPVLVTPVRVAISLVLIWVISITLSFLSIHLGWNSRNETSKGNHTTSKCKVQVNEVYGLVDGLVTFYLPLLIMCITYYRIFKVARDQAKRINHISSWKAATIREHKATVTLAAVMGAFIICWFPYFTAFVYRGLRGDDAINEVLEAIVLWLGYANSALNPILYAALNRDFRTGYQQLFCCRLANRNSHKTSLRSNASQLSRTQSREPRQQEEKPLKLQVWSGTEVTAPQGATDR
# [8] = species: Homo sapiens; test: Inhibition of PAF (unknown origin) at 10 uM relative to control
# [9] = molecular target: Mitogen-activated protein kinase 3 (Homo sapiens) (UniProt P27361); test: Inhibition of ERK1 (unknown origin) at 10 uM relative to control
# Mitogen-activated protein kinase 3 (Homo sapiens), sequence (P27361 whole entry): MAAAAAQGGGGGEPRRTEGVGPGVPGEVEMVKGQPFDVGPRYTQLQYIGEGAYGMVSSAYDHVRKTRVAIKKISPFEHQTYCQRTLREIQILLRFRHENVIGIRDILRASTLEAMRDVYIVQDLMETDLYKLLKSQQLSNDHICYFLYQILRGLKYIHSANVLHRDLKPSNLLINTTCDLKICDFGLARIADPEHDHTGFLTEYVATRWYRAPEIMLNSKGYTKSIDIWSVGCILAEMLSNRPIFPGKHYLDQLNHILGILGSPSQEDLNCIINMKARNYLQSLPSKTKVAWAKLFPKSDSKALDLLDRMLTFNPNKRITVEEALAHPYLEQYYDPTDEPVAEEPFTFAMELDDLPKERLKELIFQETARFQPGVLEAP
# [10] = AUC (0 to 24 hrs) in mouse at 100 mg/kg, po; type: ADME, organism-based; set-up: time < 24 hr, dose 100 mg/kg, route oral; details: in vivo
# [11] = species: Homo sapiens; test: Inhibition of adenosine transporter (unknown origin) at 10 uM relative to control
# [12] = molecular target: Cannabinoid receptor 1 (Homo sapiens) (UniProt P21554); test: Inhibition of CB1 receptor (unknown origin) at 10 uM relative to control
# Cannabinoid receptor 1 (Homo sapiens), sequence (P21554 whole entry): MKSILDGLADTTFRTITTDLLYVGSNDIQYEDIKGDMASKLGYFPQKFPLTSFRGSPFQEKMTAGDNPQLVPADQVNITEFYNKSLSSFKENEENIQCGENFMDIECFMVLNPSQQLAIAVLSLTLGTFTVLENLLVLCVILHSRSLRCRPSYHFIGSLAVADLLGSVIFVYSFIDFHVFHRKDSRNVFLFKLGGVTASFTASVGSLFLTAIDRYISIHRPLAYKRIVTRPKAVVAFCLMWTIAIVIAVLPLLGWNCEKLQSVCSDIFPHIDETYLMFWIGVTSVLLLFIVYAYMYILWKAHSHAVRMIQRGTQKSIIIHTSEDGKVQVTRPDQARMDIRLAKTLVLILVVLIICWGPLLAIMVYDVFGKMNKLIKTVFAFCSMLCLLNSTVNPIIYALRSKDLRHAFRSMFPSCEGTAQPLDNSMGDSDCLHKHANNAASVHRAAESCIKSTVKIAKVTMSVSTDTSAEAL
# [13] = Cmax in mouse lung at 50 mg/kg, sc; type: ADME, organism-based; set-up: dose 50 mg/kg, route subcutaneous
# [14] = Ratio of AUC (0 to x) in mouse spleen to AUC (0 to x) in mouse blood at 50 mg/kg, sc; type: ADME, organism-based; details: read-out: Ratio AUC
# [15] = Tmax in mouse lung at 50 mg/kg, sc; type: ADME, organism-based
# [16] = system: Staphylococcus aureus; test: (§1) Potentiation of imipenem-induced antibacterial activity against methicillin-resistant Staphylococcus aureus COL MB 5393 infected in neutropenic balb/c mouse assessed as log reduction in bacterial burden in kidney at 25 mg/kg, sc administered three times per day at 2, 5 and 8 hrs post challenge cotreated with imipenem measured 24 hrs post challenge; type: functional
# [17] = Ratio of Cmax in mouse spleen to Cmax in mouse blood at 50 mg/kg, sc; type: ADME, organism-based
# [18] = Cmax in mouse liver at 50 mg/kg, sc; type: ADME, organism-based; set-up: dose 50 mg/kg, route subcutaneous
# [19] = AUC (0 to x) in mouse lung at 50 mg/kg, sc; type: ADME, organism-based
# [20] = Volume of distribution at steady state in rat at 1 mg/kg, iv; type: ADME, organism-based; details: in vivo, read-out: Vdss
# [21] = Terminal half life in rat at 1 mg/kg, iv; type: ADME, organism-based; details: in vivo, read-out: beta t1/2 (converted)
# [22] = system: Mus musculus; test: Toxicity in mouse at 50 mg/kg, sc; type: organism-based; details: in vivo
# [23] = Clearance in mouse at 2 mg/kg, iv; type: ADME, organism-based; details: in vivo
# [24] = Tmax in mouse spleen at 50 mg/kg, sc; type: ADME, organism-based
# [25] = Tmax in mouse blood at 50 mg/kg, sc; type: ADME, organism-based
# [26] = AUC (0 to x) in mouse blood at 50 mg/kg, sc; type: ADME, organism-based
# [27] = AUC (0 to x) in mouse spleen at 50 mg/kg, sc; type: ADME, organism-based
# [28] = Tmax in mouse kidney at 50 mg/kg, sc; type: ADME, organism-based
# [29] = Clearance in rat at 1 mg/kg, iv; type: ADME, organism-based; details: in vivo
# [30] = Cmax in mouse spleen at 50 mg/kg, sc; type: ADME, organism-based; set-up: dose 50 mg/kg, route subcutaneous
# [31] = Terminal half life in mouse at 2 mg/kg, iv; type: ADME, organism-based; details: in vivo, read-out: beta t1/2 (converted)
# [32] = AUC (0 to x) in mouse liver at 50 mg/kg, sc; type: ADME, organism-based
# [33] = Cmax in mouse kidney at 50 mg/kg, sc; type: ADME, organism-based; set-up: dose 50 mg/kg, route subcutaneous
# [34] = AUC (0 to infinity) in mouse at 2 mg/kg, iv; type: ADME, organism-based; set-up: dose 2 mg/kg, time infinity, route intravenous; details: in vivo
# [35] = system: Staphylococcus aureus; test: as §1, with “50” for “25”; type: functional
# [36] = system: Staphylococcus aureus; test: Antibacterial activity against methicillin-resistant Staphylococcus aureus COL MB 5393 infected in neutropenic balb/c mouse assessed as reduction in bacterial burden in kidney at 12.5 to 50 mg/kg, sc administered three times per day at 2, 5 and 8 hrs post challenge measured 24 hrs post challenge; type: functional, organism-based
# [37] = AUC (0 to x) in mouse kidney at 50 mg/kg, sc; type: ADME, organism-based
# [38] = Tmax in mouse liver at 50 mg/kg, sc; type: ADME, organism-based
# [39] = system: Staphylococcus aureus; test: Potentiation of imipenem-induced antibacterial activity against methicillin-resistant Staphylococcus aureus COL MB 5393 infected in sc dosed neutropenic balb/c mouse assessed as reduction in bacterial burden in kidney administered three times per day at 2, 5 and 8 hrs post challenge cotreated with imipenem measured 24 hrs post challenge; type: functional, organism-based
# [40] = AUC (0 to infinity) in rat at 1 mg/kg, iv; type: ADME, organism-based; set-up: dose 1 mg/kg, time infinity, route intravenous; details: in vivo
# [41] = system: Staphylococcus aureus; test: as §1, with “as” for “as log”, “12.5” for “25”; type: functional, organism-based
# [42] = Cmax in mouse blood at 50 mg/kg, sc; type: ADME, organism-based; set-up: dose 50 mg/kg, route subcutaneous
# [43] = Volume of distribution at steady state in mouse at 2 mg/kg, iv; type: ADME, organism-based; details: in vivo, read-out: Vdss
# [44] = Solubility of the compound in PBS buffer; type: physicochemical
compound,measurement,setting,value
O=C(NCc1cncc2ccccc12)N1C(=O)O[C@H](c2cc(C(F)(F)F)cc(C(F)(F)F)c2)[C@@H]1CO,MITC95,[1],> 200 µM
same,MITC95,[2],220 nM
same,IC50,[3],1260 nM
same,IC50,[4],170 to 174 nM
same,IC50,[5],496 nM
C[C@H]1[C@@H](c2cc(C(F)(F)F)cc(C(F)(F)F)c2)OC(=O)N1C(=O)CCc1cncc2ccccc12,MITC95,[1],> 200 µM
same,MITC95,[2],23 nM
same,inhibition,[6],> 50%
same,inhibition,[7],> 50%
same,inhibition,[8],> 50%
same,inhibition,[9],> 50%
same,AUC(0-t) at 24 h,[10],1.7 µM·h
same,inhibition,[11],> 50%
same,IC50,[4],24 nM
same,inhibition,[12],> 50%
C[C@H]1[C@@H](c2cccc(C(F)(F)F)c2)OC(=O)N1C(=O)NCc1cncc2cccnc12,MITC95,[1],> 200 µM
same,MITC95,[2],970 nM
same,IC50,[4],402 nM
C[C@H]1[C@@H](c2ccccn2)OC(=O)N1C(=O)NCCc1cccc2ccccc12,MITC95,[2],> 200000 nM
same,IC50,[4],16000 nM
C[C@H]1[C@@H](c2cc(C(F)(F)F)cc(C(F)(F)F)c2)OC(=O)N1C(=O)CCCc1cccc2ccccc12,MITC95,[1],> 200 µM
same,MITC95,[2],125 nM
same,IC50,[4],28 nM
C[C@H]1[C@@H](c2cc(C(F)(F)F)cc(C(F)(F)F)c2)OC(=O)N1C(=O)NCc1cncc2cccnc12,MITC95,[1],> 200 µM
same,MITC95,[2],125 nM
same,IC50,[4],12 nM
C[C@H]1[C@@H](c2cccc(C(F)(F)F)c2)OC(=O)N1C(=O)NCc1cncc2ccccc12,Cmax,[13],43.7 µM
same,Kp,[14],6 to 8
same,Tmax,[15],0.7 h
same,log(activity),[16],2
same,MITC95,[1],> 200 µM
same,Kp,[17],6 to 8
same,MITC95,[2],250 nM
same,Cmax,[18],101 µM
same,AUC,[19],123 µM·h
same,Vd,[20],6.6 L/kg
same,half-life,[21],1.7 h
same,Activity,[22],Non-Toxic
same,clearance,[23],61 to 61.4 mL/min/kg
same,Tmax,[24],1 h
same,Tmax,[25],0.5 h
same,AUC,[26],9.9 µM·h
same,AUC,[27],75 µM·h
same,Tmax,[28],1 h
same,clearance,[29],92.7 to 93 mL/min/kg
same,Cmax,[30],29 µM
same,half-life,[31],6.4 h
same,AUC,[32],322 µM·h
same,Cmax,[33],95 µM
same,AUC(0-inf),[34],1.26 µM·h
same,log(activity),[35],2.5
same,Activity,[36],inactive
same,AUC,[37],336 µM·h
same,Tmax,[38],1 h
same,IC50,[4],162 nM
same,Activity,[39],Dose-dependent effect
same,AUC(0-inf),[40],0.42 µM·h
same,Activity,[41],inactive
same,Cmax,[42],4.9 µM
same,Vd,[43],13.1 to 13.5 L/kg
O=C(O)[C@H]1[C@@H](c2cccc(C(F)(F)F)c2)OC(=O)N1C(=O)NCc1cncc2ccccc12,MITC95,[1],> 200 µM
same,MITC95,[2],> 200000 nM
same,IC50,[4],> 200000 nM
C[C@H]1[C@@H](c2cc(C(F)(F)F)cc(C(F)(F)F)c2)OC(=O)N1C(=O)CCc1cccc2ccccc12,MITC95,[1],> 200 µM
same,MITC95,[2],15 nM
same,IC50,[4],9 nM
COc1cc(C(F)(F)F)cc([C@H]2OC(=O)N(C(=O)NCc3cncc4cccnc34)[C@H]2CO)n1,MITC95,[1],> 200 µM
same,MITC95,[2],900 nM
same,inhibition,[6],inactive
same,inhibition,[7],inactive
same,Vd,[20],1.2 L/kg
same,half-life,[21],0.48 h
same,inhibition,[8],inactive
same,inhibition,[9],inactive
same,clearance,[29],36.8 mL/min/kg
same,solubility,[44],94 µM
same,inhibition,[11],inactive
same,IC50,[4],880 nM
same,AUC(0-inf),[40],0.95 µM·h
same,inhibition,[12],inactive
O=C(NCc1cncc2ccccc12)N1C(=O)O[C@H](c2cc(F)cc(C(F)(F)F)c2)[C@@H]1CO,MITC95,[1],> 200 µM
same,MITC95,[2],320 nM
same,IC50,[4],210 nM
C[C@H]1[C@@H](c2cc(C(F)(F)F)cc(C(F)(F)F)c2)OC(=O)N1C(=O)NCc1cncc2ccccc12,MITC95,[1],> 200 µM
same,MITC95,[2],31 nM
same,IC50,[3],94 nM
same,IC50,[4],29 nM
same,IC50,[5],191 nM
O=C(NCc1cncc2ccccc12)N1C(=O)O[C@H](c2cccc(C(F)(F)F)c2)[C@@H]1CO,MITC95,[1],> 200 µM
same,MITC95,[2],650 nM
same,IC50,[4],300 nM
